{"source": "ChEMBL document CHEMBL1124192", "about": "“Cyclopentenylcytosine. A carbocyclic nucleoside with antitumor and antiviral properties” (J Med Chem, 1988)", "key": {"Cytomegalovirus [1]": {"test_system": "Cytomegalovirus", "test": "Log value for antiviral activity against Cytomegalovirus (AD169) from MRC5 diploid human embryonic lung cells at 100 ug/mL", "assay_type": "functional", "procedure,_shortened": "(§1)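 CMV AD169 yield reduction in MRC5 cells. Subconfluent monolayers infected at MOI 0.2 PFU/cell for 1.5 h at 37 °C, rinsed, then fed drug in MEM + 2% FBS, in duplicate. Drug refed on day 3, cultures harvested on day 6 by freeze-thaw and pooled. Yield titrated by plaque assay under 0.25% agarose overlay for 5–6 days, then formalin-fixed and methylene blue-stained for plaque counts.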"}, "Cytomegalovirus [2]": {"test_system": "Cytomegalovirus", "test": "Log value for antiviral activity against Cytomegalovirus (AD169) from MRC5 diploid human embryonic lung cells at 320 ug/mL", "assay_type": "functional", "procedure,_shortened": "as §1"}, "[3]": {"test_system": "unidentified influenza virus", "test": "Inhibitory dose of compound required to inhibit cytopathogenic effects of influenza virus with A2/Aichi/2/68 strain in MDCK cells", "assay_type": "functional", "details": "read-out: ID50 (the source's name)"}, "[4]": {"test_system": "unidentified influenza virus", "test": "Tested for inhibition of virus-induced cytopathogenic effect and cytotoxicity of compound against influenza virus with A2/Aichi/2/68 strain in MDCK cell", "assay_type": "functional"}, "[5]": {"test_system": "Japanese encephalitis virus", "test": "Tested for inhibition of virus-induced cytopathogenic effect and cytotoxicity of compound against Japanese encephalitis virus with […] strain in vero cell", "assay_type": "functional"}, "L1210 [6]": {"test_system": "L1210", "test": "Compound was tested for antitumor activity against L1210 leukemia in mouse at dose 1 mg/kg administered subcutaneously in experiment 2", "assay_type": "functional", "details": "L1210, sc, route subcutaneous", "procedure,_shortened": "(§2)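 Mice bearing L1210, L1210/ara-C, P388 or P388/ara-C leukaemia. Tumour implanted at the site each line names: ip, sc or ic. Drug given ip in physiologic saline on a QD1-9 schedule, at several dose levels per experiment. Life-span runs ended on day 30. Read-out is median % increase in life span versus tumoured untreated controls, with long-term survivors included.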"}, "L1210 [7]": {"test_system": "L1210", "test": "Compound was tested for antitumor activity against L1210 leukemia in mouse at dose 2.25 mg/kg administered intraperitoneally in experiment 2", "assay_type": "functional", "details": "L1210, ip, route intraperitoneal", "procedure,_shortened": "as §2"}, "L1210 [8]": {"test_system": "L1210", "test": "Compound was tested for antitumor activity against L1210/ara-C leukemia in mouse at dose 1 mg/kg administered intraperitoneally", "assay_type": "functional", "details": "L1210, ip, route intraperitoneal", "procedure,_shortened": "as §2"}, "L1210 [9]": {"test_system": "L1210", "test": "Compound was tested for antitumor activity against L1210/ara-C leukemia in mouse at dose 2.25 mg/kg administered intraperitoneally", "assay_type": "functional", "details": "L1210, ip, route intraperitoneal", "procedure,_shortened": "as §2"}, "L1210 [10]": {"test_system": "L1210", "test": "Median percent increase in life span of tumored, treated mice relative to tumored, untreated controls after intraperitoneal dose 1 mg/kg daily (1-9 days)", "assay_type": "functional", "details": "Mus musculus, L1210, ip"}, "[11]": {"test_system": "Japanese encephalitis virus", "test": "Inhibitory dose of compound required to inhibit cytopathogenic effects of Japanese encephalitis virus with […] strain in vero cells", "assay_type": "functional", "details": "read-out: ID50 (the source's name)"}, "L1210 [12]": {"test_system": "L1210", "test": "Compound was tested for antitumor activity against L1210 leukemia in mouse at dose 1 mg/kg administered intraperitoneally in experiment 2", "assay_type": "functional", "details": "L1210, ip, route intraperitoneal", "procedure,_shortened": "as §2"}, "M5076": {"test_system": "M5076", "test": "Log cell kill at the end of treatment at dose 0.5 mg/kg administered intraperitoneally", "assay_type": "functional, Mus musculus", "details": "route intraperitoneal"}, "L1210 [13]": {"test_system": "L1210", "test": "Compound was tested for antitumor activity against L1210 leukemia in mouse at dose 1.5 mg/kg administered intracerebrally in experiment 1", "assay_type": "functional", "details": "L1210, central", "procedure,_shortened": "as §2"}, "L1210 [14]": {"test_system": "L1210", "test": "Compound was tested for antitumor activity against L1210 leukemia in mouse at dose 1.5 mg/kg administered subcutaneously in experiment 1", "assay_type": "functional", "details": "L1210, sc, route subcutaneous", "procedure,_shortened": "as §2"}, "Mus musculus [15]": {"test_system": "Mus musculus", "test": "Compound was tested for antitumor activity against human A549 lung tumor xenografts in athymic mice at dose 2 mg/kg administered subrenal capsule in experiment 2", "assay_type": "functional"}, "Mus musculus [16]": {"test_system": "Mus musculus", "test": "Compound was tested for antitumor activity against human LOX melanoma tumor xenografts in athymic mice at dose 1 mg/kg administered intraperitoneally in experiment 1", "assay_type": "functional", "details": "ip, route intraperitoneal", "procedure,_shortened": "(§3)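 Athymic mice carrying human LOX melanoma. Drug given ip in saline on a QD1-9 schedule, at several dose levels. Life-span experiment ended on day 30. Read-out is % increase in life span versus untreated tumoured controls, with long-term survivors included.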"}, "Mus musculus [17]": {"test_system": "Mus musculus", "test": "Compound was tested for antitumor activity against human LOX melanoma tumor xenografts in athymic mice at dose 2.25 mg/kg administered intraperitoneally", "assay_type": "functional", "details": "ip, route intraperitoneal", "procedure,_shortened": "as §3"}, "P388 [18]": {"test_system": "P388", "test": "Number of 30-day survivors out of 6 mice at dose 1.5 mg/kg administered intraperitoneally", "assay_type": "functional, Mus musculus", "details": "route intraperitoneal"}, "P388 [19]": {"test_system": "P388", "test": "Compound was tested for antitumor activity against P388 leukemia in mouse at dose 1 mg/kg administered intraperitoneally in experiment 1", "assay_type": "functional", "details": "P388, ip, route intraperitoneal", "procedure,_shortened": "as §2"}, "Punta Toro virus": {"test_system": "Punta Toro virus", "test": "Tested for inhibition of virus-induced cytopathogenic effect and cytotoxicity of compound against Punta toro virus with adames strain in vero cell", "assay_type": "functional"}, "[20]": {"test_system": "Vesicular stomatitis virus", "test": "Inhibitory dose of compound required to inhibit cytopathogenic effects of vesicular stomatitis RNA virus with indiana strain in L929 cells", "assay_type": "functional"}, "[21]": {"test_system": "Vesicular stomatitis virus", "test": "Tested for inhibition of virus-induced cytopathogenic effect and cytotoxicity of compound against vesicular stomatitis RNA virus with indiana strain in L929 cell", "assay_type": "functional"}, "Human alphaherpesvirus 3 [22]": {"test_system": "Human alphaherpesvirus 3", "test": "Compound was tested for antiviral activity against Varicella-Zoster from human diploid foreskin cells in mono layer culture at 3.2 ug/ml", "assay_type": "functional", "procedure,_shortened": "(§4)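 VZV isolate DM625 on Huf cells (human diploid foreskin monolayers). Inoculum was left on after 1 h adsorption at 37 °C. Drug overlay in MEM + 2% FBS without agarose, refed with fresh drug at 72 h, in 2% CO2. Cells fixed in 10% formalin and stained with methylene blue; plaques counted day 6. % plaque reduction versus untreated virus controls, triplicates.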"}, "Human alphaherpesvirus 3 [23]": {"test_system": "Human alphaherpesvirus 3", "test": "Compound was tested for antiviral activity against Varicella-Zoster from human diploid foreskin cells in mono layer culture at 32 ug/ml", "assay_type": "functional", "procedure,_shortened": "as §4"}, "Human alphaherpesvirus 3 [24]": {"test_system": "Human alphaherpesvirus 3", "test": "Compound was tested for antiviral activity against Varicella-Zoster from human diploid foreskin cells in mono layer culture at 320 ug/ml", "assay_type": "functional", "procedure,_shortened": "as §4"}, "Vero [25]": {"test_system": "Vero", "test": "Cytotoxicity of compound was determined by reduction in number of viable vero monolayer cells after treatment with 0.01 ug/mL for 4 days", "assay_type": "functional, Chlorocebus sabaeus", "procedure,_shortened": "(§5)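 Vero monolayers in duplicate cultures, exposed to each drug concentration in medium at 37 °C in a CO2 incubator for 4 days. Viable cells counted by trypan blue exclusion, and % reduction calculated against untreated control cultures.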"}, "Vero [26]": {"test_system": "Vero", "test": "Cytotoxicity of compound was determined by reduction in number of viable vero monolayer cells after treatment with 0.032 ug/mL for 4 days", "assay_type": "functional, Chlorocebus sabaeus", "procedure,_shortened": "as §5"}, "Vero [27]": {"test_system": "Vero", "test": "Cytotoxicity of compound was determined by reduction in number of viable vero monolayer cells after treatment with 0.1 ug/mL for 4 days", "assay_type": "functional, Chlorocebus sabaeus", "procedure,_shortened": "as §5"}, "Vero [28]": {"test_system": "Vero", "test": "Cytotoxicity of compound was determined by reduction in number of viable vero monolayer cells after treatment with 1 ug/mL for 4 days", "assay_type": "functional, Chlorocebus sabaeus", "procedure,_shortened": "as §5"}, "Vero [29]": {"test_system": "Vero", "test": "Cytotoxicity of compound was determined by reduction in number of viable vero monolayer cells after treatment with 320 ug/mL for 4 days", "assay_type": "functional, Chlorocebus sabaeus", "procedure,_shortened": "as §5"}, "Human alphaherpesvirus 3 [30]": {"test_system": "Human alphaherpesvirus 3", "test": "Compound was tested for antiviral activity against Varicella-Zoster from human diploid foreskin cells in mono layer culture at 0.032 ug/ml", "assay_type": "functional", "procedure,_shortened": "as §4"}, "Human alphaherpesvirus 3 [31]": {"test_system": "Human alphaherpesvirus 3", "test": "Compound was tested for antiviral activity against Varicella-Zoster from human diploid foreskin cells in mono layer culture at 1 ug/ml", "assay_type": "functional", "procedure,_shortened": "as §4"}, "Human alphaherpesvirus 3 [32]": {"test_system": "Human alphaherpesvirus 3", "test": "Compound was tested for antiviral activity against Varicella-Zoster from human diploid foreskin cells in mono layer culture at 10 ug/ml", "assay_type": "functional", "procedure,_shortened": "as §4"}}, "note": "“And” between values parts separate entries of the source, which are not always exact repeats. Identical values can stand only once."}
{"smiles": "Nc1ccn([C@@H]2C=C(CO)[C@@H](O)[C@H]2O)c(=O)n1", "values": [{"measurement": "Reduction in virus yield", "setting": "Cytomegalovirus [1]", "value": 2, "unit": "pfu/ml"}, {"measurement": "Reduction in virus yield", "setting": "Cytomegalovirus [2]", "value": 5.3, "unit": "pfu/ml"}, {"measurement": "IC50", "setting": "[3]", "value": 18.2, "unit": "µg/mL"}, {"measurement": "Virus rating", "setting": "[4]", "value": 2.4}, {"measurement": "Virus rating", "setting": "[5]", "value": 2.4}, {"measurement": "ILS at 1 mg/kg", "setting": "L1210 [6]", "value": 83, "unit": "%"}, {"measurement": "ILS at 2.25 mg/kg", "setting": "L1210 [7]", "value": 57, "unit": "%"}, {"measurement": "ILS at 1 mg/kg", "setting": "L1210 [8]", "value": "> 650", "unit": "%"}, {"measurement": "ILS at 2.25 mg/kg", "setting": "L1210 [9]", "value": "> 650", "unit": "%"}, {"measurement": "ILS at 1 mg/kg", "setting": "L1210 [10]", "value": 124, "unit": "%"}, {"measurement": "IC50", "setting": "[11]", "value": 0.1, "unit": "µg/mL"}, {"measurement": "ILS at 1 mg/kg", "setting": "L1210 [12]", "value": 201, "unit": "%"}, {"measurement": "LCK", "setting": "M5076", "value": -2}, {"measurement": "ILS at 1.5 mg/kg", "setting": "L1210 [13]", "value": 45, "unit": "%"}, {"measurement": "ILS at 1.5 mg/kg", "setting": "L1210 [14]", "value": 109, "unit": "%"}, {"measurement": "ILS at 2 mg/kg", "setting": "Mus musculus [15]", "value": 92, "unit": "%"}, {"measurement": "ILS at 1 mg/kg", "setting": "Mus musculus [16]", "value": 119, "unit": "%"}, {"measurement": "ILS at 2.25 mg/kg", "setting": "Mus musculus [17]", "value": 58, "unit": "%"}, {"measurement": "No. of survivors", "setting": "P388 [18]", "value": 3}, {"measurement": "ILS at 1 mg/kg", "setting": "P388 [19]", "value": 88, "unit": "%"}, {"measurement": "Virus rating", "setting": "Punta Toro virus", "value": 1.5}, {"measurement": "ID50", "setting": "[20]", "value": "0.57 µg/mL and 0.25 µg/mL"}, {"measurement": "Virus rating", "setting": "[21]", "value": "2.4 and 3"}, {"measurement": "Plaque reduction", "setting": "Human alphaherpesvirus 3 [22]", "value": 33, "unit": "%"}, {"measurement": "Plaque reduction", "setting": "Human alphaherpesvirus 3 [23]", "value": 36, "unit": "%"}, {"measurement": "Plaque reduction", "setting": "Human alphaherpesvirus 3 [24]", "value": 36, "unit": "%"}, {"measurement": "Reduction", "setting": "Vero [25]", "value": 0, "unit": "%"}, {"measurement": "Reduction", "setting": "Vero [26]", "value": 3, "unit": "%"}, {"measurement": "Reduction", "setting": "Vero [27]", "value": 50, "unit": "%"}, {"measurement": "Reduction", "setting": "Vero [28]", "value": 61, "unit": "%"}, {"measurement": "Reduction", "setting": "Vero [29]", "value": 67, "unit": "%"}, {"measurement": "Plaque reduction", "setting": "Human alphaherpesvirus 3 [30]", "value": 3, "unit": "%"}, {"measurement": "Plaque reduction", "setting": "Human alphaherpesvirus 3 [31]", "value": 36, "unit": "%"}, {"measurement": "Plaque reduction", "setting": "Human alphaherpesvirus 3 [32]", "value": 33, "unit": "%"}]}
